According to ChEMBL document CHEMBL1143106, “Synthesis, SAR, and antibacterial activity of novel oxazolidinone analogues possessing urea functionality” (2008):
In brackets after ≈: the same amount, converted by molar mass.

Experiments:
Format in all cases: functional
[1] = system: Enterococcus faecalis; test: Antimicrobial activity against vancomycin-sensitive Enterococcus faecalis ATCC 29212
[2] = system: Staphylococcus aureus; test: Antimicrobial activity against Staphylococcus aureus
[3] = system: Staphylococcus aureus; test: Antimicrobial activity against methicillin-resistant Staphylococcus aureus ATCC 33591
[4] = system: Staphylococcus aureus; test: Antimicrobial activity against Staphylococcus aureus ATCC 29213
[5] = system: Enterococcus faecalis; test: Antimicrobial activity against vancomycin-resistant Enterococcus faecalis NCTC-12201
[6] = system: Enterococcus faecium; test: Antimicrobial activity against vancomycin-resistant Enterococcus faecium ATCC 12202
[7] = system: Enterococcus faecium; test: Antimicrobial activity against vancomycin-resistant Enterococcus faecium ATCC 12202 infected in po dosed mouse
Summary of the method: (§1)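 Mice with systemic infection; dosing was oral (po line) or subcutaneous (sc line); ED50 reported in mg/kg.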

[8] = system: Enterococcus faecium; test: Antimicrobial activity against vancomycin-resistant Enterococcus faecium ATCC 12202 infected in sc dosed mouse; summary of the method: as §1

| Structure (SMILES) | MIC [1] [µg/mL] | MIC [2] [µg/mL] | MIC [3] [µg/mL] | MIC [4] [µg/mL] | MIC [5] [µg/mL] | MIC [6] [µg/mL] | ED50 [7] [mg/kg] | ED50 [8] [mg/kg] |
| --- | --- | --- | --- | --- | --- | --- | --- | --- |
| COc1ccc(CNC(=O)N2CCN(c3ccc(N4C[C@H](CNC(C)=O)OC4=O)cc3F)CC2)cc1 | 2 (≈ 4 µM) | 2 (≈ 4 µM) | 2 (≈ 4 µM) | 4 (≈ 8.01 µM) | 2 (≈ 4 µM) | 2 (≈ 4 µM) | – | – |
| CC(=O)NC[C@H]1CN(c2ccc(N3CCN(C(=O)Nc4nccs4)CC3)c(F)c2)C(=O)O1 | 1 (≈ 2.16 µM) | 2 (≈ 4.32 µM) | 2 (≈ 4.32 µM) | 2 (≈ 4.32 µM) | 1 (≈ 2.16 µM) | 1 (≈ 2.16 µM) | 18.4 | – |
| COc1ccccc1NC(=O)N1CCN(c2ccc(N3C[C@H](CNC(C)=O)OC3=O)cc2F)CC1 | 2 (≈ 4.12 µM) | 2 (≈ 4.12 µM) | 2 (≈ 4.12 µM) | 2 (≈ 4.12 µM) | 2 (≈ 4.12 µM) | 2 (≈ 4.12 µM) | 9.1 | – |
| CC(=O)NC[C@H]1CN(c2ccc(N3CCOCC3)c(F)c2)C(=O)O1 [LINEZOLID] | – | – | – | – | – | 2 (≈ 5.93 µM) | 3.91 | – |
| CC(=O)NC[C@H]1CN(c2ccc(N3CCN(C(=O)Nc4ccccc4)CC3)c(F)c2)C(=O)O1 | 2 (≈ 4.39 µM) | 2 (≈ 4.39 µM) | 4 (≈ 8.78 µM) | 4 (≈ 8.78 µM) | 2 (≈ 4.39 µM) | 2 (≈ 4.39 µM) | > 10 | – |
| CC(=O)NC[C@H]1CN(c2ccc(N3CCN(C(=O)NC(C)=O)CC3)c(F)c2)C(=O)O1 | 8 (≈ 19 µM) | 8 (≈ 19 µM) | 8 (≈ 19 µM) | 16 (≈ 38 µM) | 4 (≈ 9.49 µM) | 4 (≈ 9.49 µM) | – | – |
| CC(=O)NC[C@H]1CN(c2ccc(N3CCN(C(=O)NC4CC4)CC3)c(F)c2)C(=O)O1 | 8 (≈ 19.1 µM) | 8 (≈ 19.1 µM) | 8 (≈ 19.1 µM) | 16 (≈ 38.1 µM) | 4 (≈ 9.54 µM) | 4 (≈ 9.54 µM) | – | – |
| CC(=O)NC[C@H]1CN(c2ccc(N3CCN(C(=O)Nc4ccon4)CC3)c(F)c2)C(=O)O1 | 2 (≈ 4.48 µM) | 4 (≈ 8.96 µM) | 4 (≈ 8.96 µM) | 4 (≈ 8.96 µM) | 2 (≈ 4.48 µM) | 4 (≈ 8.96 µM) | – | – |
| CC(=O)NC[C@H]1CN(c2ccc(N3CCN(C(=O)NCc4ccc(Cl)cc4)CC3)c(F)c2)C(=O)O1 | 4 (≈ 7.94 µM) | 4 (≈ 7.94 µM) | 4 (≈ 7.94 µM) | 4 (≈ 7.94 µM) | 2 (≈ 3.97 µM) | 4 (≈ 7.94 µM) | – | – |
| CC(=N)NC(=O)N1CCN(c2ccc(N3C[C@H](CNC(C)=O)OC3=O)cc2F)CC1 | 2 (≈ 4.76 µM) | 4 (≈ 9.51 µM) | 4 (≈ 9.51 µM) | 4 (≈ 9.51 µM) | 2 (≈ 4.76 µM) | 4 (≈ 9.51 µM) | – | – |
| CC(=O)NC[C@H]1CN(c2ccc(N3CCN(C(=O)Nc4cccc(F)c4)CC3)c(F)c2)C(=O)O1 | 2 (≈ 4.22 µM) | 2 (≈ 4.22 µM) | 2 (≈ 4.22 µM) | 4 (≈ 8.45 µM) | 1 (≈ 2.11 µM) | 2 (≈ 4.22 µM) | 18.4 | – |
| COc1ccc(NC(=O)N2CCN(c3ccc(N4C[C@H](CNC(C)=O)OC4=O)cc3F)CC2)c(OC)c1 | 2 (≈ 3.88 µM) | 4 (≈ 7.76 µM) | 4 (≈ 7.76 µM) | 4 (≈ 7.76 µM) | 2 (≈ 3.88 µM) | 4 (≈ 7.76 µM) | – | – |
| CNC(=O)N1CCN(c2ccc(N3C[C@H](CNC(C)=O)OC3=O)cc2F)CC1 | 4 (≈ 10.2 µM) | 4 (≈ 10.2 µM) | 4 (≈ 10.2 µM) | 4 (≈ 10.2 µM) | 2 (≈ 5.08 µM) | 4 (≈ 10.2 µM) | – | – |
| CC(=O)NC[C@H]1CN(c2ccc(N3CCN(C(=O)Nc4ccc(Cl)cc4Cl)CC3)c(F)c2)C(=O)O1 | 2 (≈ 3.81 µM) | 2 (≈ 3.81 µM) | 1 (≈ 1.91 µM) | 2 (≈ 3.81 µM) | 1 (≈ 1.91 µM) | 2 (≈ 3.81 µM) | > 10 | – |
| CC(=O)NC[C@H]1CN(c2ccc(N3CCN(C(N)=O)CC3)c(F)c2)C(=O)O1 | 2 (≈ 5.27 µM) | 2 (≈ 5.27 µM) | 2 (≈ 5.27 µM) | 4 (≈ 10.5 µM) | 2 (≈ 5.27 µM) | 2 (≈ 5.27 µM) | 13.8 | – |
| CC(=O)NC[C@H]1CN(c2ccc(N3CCN(C(=O)NC4CCCC4)CC3)c(F)c2)C(=O)O1 | 4 (≈ 8.94 µM) | 8 (≈ 17.9 µM) | 8 (≈ 17.9 µM) | 8 (≈ 17.9 µM) | 4 (≈ 8.94 µM) | 4 (≈ 8.94 µM) | – | – |
| CC(=O)NC[C@H]1CN(c2ccc(N3CCN(C(=O)Nc4ccccc4Cl)CC3)c(F)c2)C(=O)O1 | 2 (≈ 4.08 µM) | 2 (≈ 4.08 µM) | 2 (≈ 4.08 µM) | 4 (≈ 8.16 µM) | 2 (≈ 4.08 µM) | 2 (≈ 4.08 µM) | – | – |
| CC(=O)NC[C@H]1CN(c2ccc(N3CCN(C(=O)Nc4ccccn4)CC3)c(F)c2)C(=O)O1 | 1 (≈ 2.19 µM) | 2 (≈ 4.38 µM) | 2 (≈ 4.38 µM) | 2 (≈ 4.38 µM) | 1 (≈ 2.19 µM) | 1 (≈ 2.19 µM) | – | – |
| CC(=O)NC[C@H]1CN(c2ccc(N3CCN(C(=O)NC4CCCCCC4)CC3)c(F)c2)C(=O)O1 | 4 (≈ 8.41 µM) | 4 (≈ 8.41 µM) | 4 (≈ 8.41 µM) | 4 (≈ 8.41 µM) | 2 (≈ 4.21 µM) | 4 (≈ 8.41 µM) | – | – |
| CN[C@H](CC(C)C)C(=O)N[C@H]1C(=O)N[C@@H](CC(N)=O)C(=O)N[C@H]2C(=O)N[C@H]3C(=O)N[C@H](C(=O)N[C@H](C(=O)O)c4cc(O)cc(O)c4-c4cc3ccc4O)[C@H](O)c3ccc(c(Cl)c3)Oc3cc2cc(c3O[C@@H]2O[C@H](CO)[C@@H](O)[C@H](O)[C@H]2O[C@H]2C[C@](C)(N)[C@H](O)[C@H](C)O2)Oc2ccc(cc2Cl)[C@H]1O [VANCOMYCIN] | 2 (≈ 1.38 µM) | – | – | – | > 32 | > 32 | – | 3.93 |
| CC(=O)NC[C@H]1CN(c2ccc(N3CCN(C(=O)NO)CC3)c(F)c2)C(=O)O1 | 4 (≈ 10.1 µM) | 2 (≈ 5.06 µM) | 4 (≈ 10.1 µM) | 4 (≈ 10.1 µM) | 2 (≈ 5.06 µM) | 2 (≈ 5.06 µM) | – | – |
